# Exocytosis inh – LAMP-1 surface exposure blockers, TALL-104 cells – cell-based, flow cytometry, MLPCN library, primary screen | TALL-104 LAMP-1 surface exposure; cells stimulated with thapsigargin and PMA | inhibition, % at 10 µM | actives 0.66% (n = 360,000) | AID 651702, 2012;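 active = inhibition above about 55%, limit read from the data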
# CendR NRP1 mod – modulators of CendR peptide binding to NRP-1, primary screen, biochemical, fluorescence polarization, uHTS; FAM-RPARPAR peptide binding to NRP-1; Neuropilin-1 (Homo sapiens), O14786; inhibition, % at 25 µM; actives 0.85% (n = 360,000);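 active = inhibition or corrected inhibition above about 18%, plus a signal ratio from 0.5 to 1.5, limit read from the data, passing the limit was not always enough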
# ASAP1 GAP inh – inhibitors of human ASAP1 ArfGAP activity, primary screen, biochemical, fluorescence polarization | ASAP1-stimulated ARF1 GTP hydrolysis, GDP FP detection | actives 0.19% (n = 360,000) | Arf-GAP with SH3 domain, ANK repeat and PH domain-containing protein 1 (Homo sapiens), … | inhibition, % at 16.5 µM; in the data active = inhibition above about 25%
# Target sequence (Q9ULH1 325-724 limits assumed): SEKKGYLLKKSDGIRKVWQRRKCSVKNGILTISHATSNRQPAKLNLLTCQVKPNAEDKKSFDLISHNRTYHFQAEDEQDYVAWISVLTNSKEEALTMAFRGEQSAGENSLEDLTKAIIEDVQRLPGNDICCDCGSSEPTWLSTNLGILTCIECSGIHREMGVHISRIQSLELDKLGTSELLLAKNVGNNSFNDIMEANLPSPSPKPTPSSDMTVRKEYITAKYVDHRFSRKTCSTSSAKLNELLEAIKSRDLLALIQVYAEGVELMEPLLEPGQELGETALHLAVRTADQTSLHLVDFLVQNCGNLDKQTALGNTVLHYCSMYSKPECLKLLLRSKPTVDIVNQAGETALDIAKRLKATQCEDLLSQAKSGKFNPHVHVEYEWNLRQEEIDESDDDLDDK
# V-ATPase pHluor – regulators of yeast V-ATPase proton pumping, primary screen, pHLuorin cytosolic pH fluorescence | response, % at 10 µM | actives 0.37% (n = 350,000) | S. cerevisiae; in the data active = response mostly above about 7.3%, no sharp cut-off; inactive = mostly below about 5.4%; also: actives read high
# ARFGAP1 inh – inhibitors of rat ARFGAP1 GAP activity, primary screen, biochemical, fluorescence polarization, GDP tracer; Arfgap1-stimulated ARF1 GTP hydrolysis, GDP FP detection; inhibition, % at 16.5 µM; actives 0.26% (n = 360,000); AID 651572, 2012;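 active = inhibition above a per-plate limit, mean inhibition of low control wells plus 3 SD, cut at about 25% in these data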
# Target sequence (Q62848 1-136 limits assumed): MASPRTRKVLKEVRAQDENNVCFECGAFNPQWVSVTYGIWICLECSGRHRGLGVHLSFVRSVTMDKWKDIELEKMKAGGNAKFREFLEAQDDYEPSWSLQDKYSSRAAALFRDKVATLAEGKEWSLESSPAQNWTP
#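 Repeats: one replicate per compound; assay system: rat Arfgap1 catalytic domain, aa 1-136; times: enzyme reaction 120 min at 25 °C after 20 min preincubation; detection: FP of antibody-bound GDP Alexa 633 tracer, ex 620/em 688 nm; benchmarks: high control wells lacking Arfgap1, low control full reaction with DMSO; reagent: human ARF1(Δ1-17)-GTP substrate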
# A number is an active result; 0 = inactive; - = not tested or not shown. A selection: hits, their analogues and other compounds. The true share with any hit is near 2.2%.
SMILES,Exocytosis inh,CendR NRP1 mod,ASAP1 GAP inh,V-ATPase pHluor,ARFGAP1 inh
CCCCN1CC(O)=C(c2nc3ccccc3[nH]2)C1=N,0,22,0,0,0
C=CCN=C1NC(c2cccc(F)c2)C(C(=O)OC)=C(C)N1C (configuration not stated),-,-,0,-,0
N#CC(C#N)=Cc1cc2ccccc2nc1N1CCCCC1,0,32.6,0,0,0
C/C(=N\Nc1ncc(Cl)cc1Cl)c1ccccn1,98,0,-,0,-
N#Cc1nc(-c2ccco2)oc1NCc1ccc(F)cc1,0,23,0,0,0
Nc1[nH]c(C(=O)c2ccccc2)c(-c2cccc3ccccc23)c1C(=O)NCc1ccc(F)c(F)c1,-,-,0,-,0
CC1(C)c2[nH]c3ccccc3c2C[C@@H]2C(=O)N(c3cc(F)ccc3F)C(=O)N21,0,0,28,0,0
COC(=O)Nc1sc(C(=O)N(C)C)c(C)c1C(=O)OC,0,24,0,0,0
COc1ccc(C(=O)N[C@H](C(=O)Nc2nc3c(s2)CCCC3)C(C)C)cc1,0,25.5,0,0,0
Cc1cccc(C)c1NC(=O)COC(=O)/C=C/c1ccc(S(=O)(=O)N2CCOCC2)cc1,0,0,0,0,0
CC1(c2nnc(Cc3ccccc3)o2)CC(c2ccccc2)=NO1 (configuration not stated),0,0,0,0,0
COc1cc2nc(N(CCN(C)C)C(=O)c3ccc4ccccc4c3)sc2cc1OC,0,0,-,0,-
O=c1cc(CSc2n[nH]c(-c3ccncc3)n2)nc2sccn12,0,24,0,0,0
CCCCOc1ccc(C(=O)NC2CCCCN(CCC)C2=O)cc1 (configuration not stated),-,-,0,-,0
COc1ccc2nc(NC(=O)c3cc(S(=O)(=O)N4CCOCC4)ccc3C)sc2c1,0,26,0,0,0
COc1ccc(NC(=O)C2(C)CCN2Cc2csc3ccccc23)cc1OC (configuration not stated),0,0,0,-,0
CN(C(=O)COC(=O)c1cc([N+](=O)[O-])ccc1N1CCOCC1)C1CCCCC1,0,0,0,0,0
CCCCn1nc2cc(C(=O)NCCc3cccs3)ccc2c1OCC,0,0,0,0,0
Cc1cc(OC(=O)c2ccccc2C)c([N+](=O)[O-])c(=O)[nH]1,0,34,0,0,0
COC(=O)N(C)C[C@H]1OCc2cn(nn2)CCCC(=O)N([C@H](C)CO)C[C@@H]1C,-,-,0,-,0
Cc1ccc(N(CC(=O)N/N=C/c2cc(C)n(-c3ccccc3)c2C)S(C)(=O)=O)c(C)c1,0,0,0,0,0
C=CCN(Cc1ccc(Cl)s1)C(=O)c1ccc(F)c(S(=O)(=O)N2CCOCC2)c1,0,0,0,0,0
Cc1cc(N/N=C/c2ccc(F)cc2)nc(NCc2ccccc2)n1,0,0,0,0,0
COc1ccccc1Oc1ccc(S(=O)(=O)N2CCOCC2)cc1S(=O)(=O)N1CCOCC1,0,27,0,0,0
C#CCN(C[C@H]1[C@H](OC(=O)NCc2ccccc2F)[C@H](OC(=O)NCc2ccccc2F)C[C@@H](C(=O)OC)[C@H]1C(=O)OC)S(=O)(=O)c1ccc(C)cc1,0,0,0,0,0
SMILES,Exocytosis inh,CendR NRP1 mod,ASAP1 GAP inh,V-ATPase pHluor,ARFGAP1 inh
O=C(CCCNC(=O)/C(=C/c1ccc(F)cc1)NC(=O)c1ccccc1)OCc1ccccc1,0,0,0,0,0
Cc1cccc(CN2CCN([C@H]3CS(=O)(=O)N[C@@H]3COCc3ccccc3)CC2)c1,0,26,0,-,0
Cc1nnc(SCC(=O)Nc2ccc(N3CCOCC3)cc2)n1Cc1ccccc1,0,0,0,23,0
CCOC(=O)C1CCN(S(=O)(=O)c2ccc3c(c2)CCN3C(=O)C2CCC2)CC1,0,22,-,0,-
Cc1ccc(CNC(=O)CSc2n[nH]c(N)n2)cc1,0,24,0,0,0
CC(=O)N1CCC(C(=O)N2CCN(S(=O)(=O)c3cccs3)CC2)CC1,0,37,0,0,0
O=c1c2[nH]c3ccc(F)cc3c2ncn1CCCN1CCOCC1,0,47,0,0,0
CCCCC1CCC(C(=O)N(CCOC)c2c(N)n(CC(C)C)c(=O)[nH]c2=O)CC1 (configuration not stated),0,0,0,0,0
CCN=C1NC(c2cccc(Cl)c2)C(C(=O)OC)=C(C)N1Cc1ccccc1C(F)(F)F (configuration not stated),-,-,0,-,0
O=Cc1ccc(-c2ccccc2C(=O)O)o1,0,35,0,0,0
Cc1ccc(/C=C2/SC(=O)NC2=S)o1,0,52.6,-,0,-
Cc1ccccc1OCC(O)CNC1CCC(NCC(O)COc2ccccc2C)CC1 (configuration not stated),0,20,0,0,0
O=C(CSc1ccc(-c2ccc(F)cc2)nn1)NC1CCCCC1,0,19,0,0,0
COc1ccc(Br)cc1C(=O)Nc1ccccc1N1CCCC1,0,0,0,0,0
CSc1nc(-c2ccccc2)nc(C(C)C)n1,0,0,0,0,0
Oc1ccc(/C=N/Nc2nc(-c3cccnc3)nc3ccccc23)c(O)c1,0,0,0,0,0
CCOC(Cn1ccc(=O)[nH]c1=O)OCC,0,25.5,0,0,0
COC(=O)c1cc2c(n1S(=O)(=O)c1ccc(C)cc1)C(=O)C(=O)c1[nH]cc(C(=O)OCc3ccccc3)c1-2,0,27,-,0,-
O=S1(=O)CCOCCN1Cc1ccccc1,0,0,0,0,0
C=CC(=O)N1C/C(=C/c2ccc(Cl)cc2)C(=O)/C(=C\c2ccc(Cl)cc2)C1,86,0,0,0,0
C=CC(=O)N1C/C(=C/c2ccccc2)C(=O)/C(=C\c2ccccc2)C1,71,0,0,0,0
Cc1cccc(NC(=O)Nc2cnccn2)c1C,0,20,0,0,0
O=C(CC(=O)N1CCOCC1)N1CCOCC1,0,0,0,0,0
O=C1c2ccccc2C(Nc2ccc3c(c2)OCCO3)N1c1ccccn1 (configuration not stated),0,0,0,0,0
CC(C)n1c(O)c(N=NC(=O)CNC(=O)Cc2ccc(Cl)cc2)c2ccccc21,0,21,0,0,0
CC(N)=Nc1ccc([N+](=O)[O-])cc1,0,0,0,0,0

# Source: PubChem BioAssay
